Assay results as given in ChEMBL document CHEMBL1122625, “Synthesis and antiviral/antitumor activities of certain 3-deazaguanine nucleosides and nucleotides” (J Med Chem, 1984).
pIC50: −log10 of the molar value. Activity calls are given as the source filed them. The rule behind the calls is not given here.

Legend:
[1] = tested on: P388; test: In vitro antitumor activity in the culture media (that produced 50% inhibition of the P388 leukemia cell growth as compared to the untreated cells); b=Inactive at 10E-4 M; assay type: functional, cell-based; settings: Mus musculus
Method in brief: (§1)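 L1210 leukemia and P388 lymphoid neoplasm cells kept in RPMI-1640 with 10% heat-inactivated fetal calf serum. Seeded at 5 × 10⁴ cells/mL, then grown 48 h at 37 °C with compound at 4-5 log doses. Growth counted by Coulter counter and expressed as % of control tubes. ID50 is the dose giving 50% growth inhibition.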

[2] = tested on: L1210; test: In vitro antitumor activity in the culture media (that produced 50% inhibition of the L1210 leukemia cell growth as compared to the untreated cells); b=Inactive at 10E-4 M; assay type: functional, cell-based; settings: Mus musculus; method in brief: as §1
[3] = tested on: Vesicular stomatitis virus; test: In vitro antiviral activity (virus ratings (VR)) determined by comparing CPE development in drug-treated cells (T) and Vesicular stomatitis virus control cells; assay type: functional
[4] = tested on: Human respirovirus 3; test: In vitro antiviral activity (virus ratings (VR)) determined by comparing CPE development in drug-treated cells (T) and Parainfluenza type 3 virus control cells; assay type: functional
[5] = tested on: Human alphaherpesvirus 1; test: In vitro antiviral activity (virus ratings (VR)) determined by comparing CPE development in drug-treated cells (T) and HSV-1 virus control cells; assay type: functional
[6] = tested on: Vaccinia virus; test: In vitro antiviral activity (virus ratings (VR)) determined by comparing CPE development in drug-treated cells (T) and Vaccinia virus control cells; assay type: functional, Orthopoxvirus vaccinia
[7] = Toxic level was evaluated; None; assay type: ADME
[8] = tested on: Human respirovirus 3; test: In vitro antiviral activity (virus ratings (VR)) determined by comparing CPE development in drug-treated cells (T) and Parainfluenza type 3 virus control cells.; assay type: functional
[9] = tested on: P388; test: In vitro antitumor activity in the culture media (that produced 50% inhibition of the P388 leukemia cell growth as compared to the untreated cells); b=Inactive at 10E-4; assay type: functional, cell-based; settings: Mus musculus; method in brief: as §1
[10] = tested on: L1210; test: In vitro antitumor activity in the culture media (that produced 50% inhibition of the L1210 leukemia cell growth as compared to the untreated cells); Inhibition at 10E-5; assay type: functional, Mus musculus
[11] = tested on: P388; test: In vitro antitumor activity in the culture media (that produced 50% inhibition of the P388 leukemia cell growth as compared to the untreated cells); assay type: functional; settings: Mus musculus, read-out: ID50 (the source's name)
Method in brief: (§2)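 L1210 or P388 cells kept in RPMI-1640 with 10% heat-inactivated fetal calf serum and seeded in tubes at 5 × 10⁴ cells/mL. Grown with compound at 4-5 log doses for 48 h at 37 °C. Cells counted electronically, growth expressed as % of untreated control tubes, and the dose giving 50% growth inhibition (ID₅₀) determined.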

[12] = tested on: L1210; test: In vitro antitumor activity in the culture media (that produced 50% inhibition of the L1210 leukemia cell growth as compared to the untreated cells); assay type: functional; settings: Mus musculus, read-out: ID50 (the source's name); method in brief: as §2
[13] = tested on: P388; test: In vitro antitumor activity in the culture media (that produced 50% inhibition of the P388 leukemia cell growth as compared to the untreated cells); Inhibition at 10E-4; assay type: functional, Mus musculus
[14] = tested on: P388; test: In vitro antitumor activity in the culture media (that produced 50% inhibition of the P388 leukemia cell growth as compared to the untreated cells); Inhibition at 10E-5; assay type: functional, Mus musculus
[15] = tested on: Vesicular stomatitis virus; test: In vitro antiviral activity (virus ratings (VR)) determined by comparing CPE development in drug-treated cells (T) and VSV virus control cells; assay type: functional

Structure (SMILES)	ID50 [1]	ID50 [2]	Virus rating [3]	Virus rating [4]	Virus rating [5]	Virus rating [6]	Toxic level [7]	Virus rating [8]	ID50 [9]	Inhibition [10] [%]	pIC50 [11]	pIC50 [12]	Inhibition [13] [%]	Inhibition [14] [%]	Virus rating [15]
Nc1cc2ncn([C@H]3C[C@H](O)[C@@H](CO)O3)c2c(O)n1	Inactive at 10^-4M	Inactive at 10^-4M	1.06	0.92	0.8	1.42	Not Active	–	–	–	–	–	–	–	–
Nc1cc2c(ncn2[C@@H]2C[C@H](O)[C@@H](CO)O2)c(O)n1	–	–	0.8	–	1	1.65	Not Active	0.7	Inactive at 10^-4M	45	–	–	–	–	–
NNc1cc2ncnc-2c(O)n1N	–	–	0	–	0.05	0.15	–	0.03	–	–	4.21	4.46	–	–	–
NC(=O)c1ncn([C@@H]2O[C@H](CO)[C@@H](O)[C@H]2O)n1 [RIBAVIRIN]	–	–	0.8	–	0.6	1.2	Not Active	1.3	–	–	–	–	–	–	–
Nc1cc2[nH]cnc2c(=O)[nH]1 [DEZAGUANINE]	–	–	1.55	0.98	1.4	1.55	–	–	–	–	–	4.21	39	–	–
Nc1cc2c(ncn2[C@H]2C[C@H](O)[C@@H](CO)O2)c(O)n1	–	–	1.03	–	1.28	1.72	Not Active	1.45	–	–	4.38	4.70	–	–	–
Nc1cc2c(ncn2[C@@H]2O[C@@H]3COP(=O)(O)O[C@H]3[C@H]2O)c(O)n1	–	–	1	–	1.02	1.15	–	0.62	–	–	4.35	5.39	–	–	–
Nc1cc2ncn([C@@H]3C[C@H](O)[C@@H](CO)O3)c2c(O)n1	–	–	0.35	–	0.3	1.18	–	0.22	–	–	–	4.10	–	31	–
Nc1cc2c(ncn2C2O[C@H](CO)[C@@H](O)[C@H]2O)c(=O)n1N (some centres not stated)	Inactive at 10^-4M	Inactive at 10^-4M	–	–	0.25	1.25	–	0.3	–	–	–	–	–	–	0.45
Nc1cc2c(ncn2[C@@H]2O[C@H](CO)[C@@H](O)[C@H]2O)c(=O)[nH]1	–	–	1.5	–	1.4	1.5	–	1.18	–	–	4.80	4.74	–	–	–
